Results published in publication PMC3268775 (Journal of the American Chemical Society, 2012).
Positions count from the first letter of the chain named. Numbered stars: 1 amine (or outer) side, 2 acyl side, 3 side chain; on linkers, the order of the positions; unused ones are H or OH. Square brackets hold non-standard residues; d marks the D form. Peptide text beside a SMILES is read from it. * marks the point of attachment. Isonicotinoyl(2-(4-Me-2-Py)) = Cc1ccnc(-c2cc(C(=O)*)ccn2)c1; X1 = O=C([C@H](Cc1c(F)cc(O)c(F)c1F)N[*:1])[*:2]

Assays:
C439S-α2 = molecular target: T1, C439S-α2 (Escherichia coli, UniProt P00452, C439S); test: Flash-quench transient absorption: •F3Y radical in presence of C439S-α2; type: biochemical
T1 sequence (P00452 1-761 C439S): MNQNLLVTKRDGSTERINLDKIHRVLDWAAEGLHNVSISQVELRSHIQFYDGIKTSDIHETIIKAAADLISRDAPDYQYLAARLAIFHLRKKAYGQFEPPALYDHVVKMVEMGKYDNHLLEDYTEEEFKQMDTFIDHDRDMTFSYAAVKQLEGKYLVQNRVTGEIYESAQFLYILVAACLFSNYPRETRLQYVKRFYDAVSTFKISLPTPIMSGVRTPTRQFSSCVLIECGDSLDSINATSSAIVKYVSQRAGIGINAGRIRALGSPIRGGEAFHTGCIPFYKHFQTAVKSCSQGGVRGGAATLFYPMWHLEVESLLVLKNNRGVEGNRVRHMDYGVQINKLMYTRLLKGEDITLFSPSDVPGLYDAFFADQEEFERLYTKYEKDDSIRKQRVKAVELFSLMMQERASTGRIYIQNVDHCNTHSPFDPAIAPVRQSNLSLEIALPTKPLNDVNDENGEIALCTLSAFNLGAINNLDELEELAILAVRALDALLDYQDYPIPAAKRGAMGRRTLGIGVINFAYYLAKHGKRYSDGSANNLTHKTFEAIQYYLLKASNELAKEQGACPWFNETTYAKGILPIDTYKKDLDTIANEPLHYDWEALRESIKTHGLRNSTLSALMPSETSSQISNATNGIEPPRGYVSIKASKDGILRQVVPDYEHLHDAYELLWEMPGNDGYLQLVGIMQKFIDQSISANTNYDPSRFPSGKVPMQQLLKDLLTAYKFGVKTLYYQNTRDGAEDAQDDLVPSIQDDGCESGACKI

α2 mutants = test: Charge-separated state lifetime in presence of α2 proteins; type: physicochemical, Escherichia coli; conditions: each of the protein mutants, in words
[1] = Flash-quench transient absorption: •F3Y radical of free peptide; type: physicochemical
Procedure, shortened: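 Free Re-labelled test peptide (50 μM) with 1 mM Ru(NH3)6Cl3 flash quencher, 1 mM CDP and 3 mM ATP in 50 mM borate, pH 8.3, 15 mM MgSO4, 5% glycerol. Samples were equilibrated 3 min at 23 °C and flowed through the cuvette, then excited with a 7 ns 355 nm pulse. Spectra averaged three data sets with FFT noise filtering. Kinetic traces were fitted by weighted least squares; errors are one SD.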

wt-α2 = molecular target: T2, wt-α2 (Escherichia coli, UniProt P00452); test: Flash-quench transient absorption: •F3Y radical in presence of wt-α2; type: biochemical
T2 sequence (P00452 1-761): T1 sequence (P00452 1-761 C439S) with S439C

Y731F-α2 = molecular target: T3, Y731F-α2 (Escherichia coli, UniProt P00452, Y731F); test: Flash-quench transient absorption: •F3Y radical in presence of Y731F-α2; type: biochemical
T3 sequence (P00452 1-761 Y731F): T1 sequence (P00452 1-761 C439S) with S439C, Y731F

[2] = C439S-α2, average across three wavelengths (395, 410, 425 nm)

## CC[C@H](C)[C@H](NC(=O)[C@H](CCC(N)=O)NC(=O)CNC(=O)[C@@H](NC(=O)[C@H](CC(C)C)NC(=O)[C@H](Cc1c(F)cc(O)c(F)c1F)NC(=O)c1ccnc(-c2cc(C)ccn2)c1)C(C)C)C(=O)N[C@@H](CC(=O)O)C(=O)N[C@@H](CO)C(=O)N[C@@H](CCC(=O)O)C(=O)N[C@H](C(=O)N[C@@H](CC(=O)O)C(=O)N[C@H](C(=O)N[C@@H](CC(=O)O)C(=O)N[C@@H](CC(=O)O)C(=O)N[C@@H](CC(C)C)C(=O)N[C@@H](CO)C(=O)N[C@@H](CC(N)=O)C(=O)N[C@@H](Cc1ccccc1)C(=O)N[C@@H](CCC(N)=O)C(=O)N[C@@H](CC(C)C)C(=O)O)[C@@H](C)O)C(C)C [[Re]–F3Y–βC19] ({Isonicotinoyl(2-(4-Me-2-Py))}-[X1]LVGQIDSEVDTDDLSNFQL-OH; N-terminus and C-terminus assumed)
C439S-α2; C439S-α2
  •F3Y radical decay profile (in words): biexponential decay owing to the contribution of a significantly shorter lifetime component
  •F3Y radical decay: small amplitude component ("on" state): 20%
C439S-α2; C439S-α2, 395 nm
  amplitude of long phase: 81%
  amplitude of short phase: 19%
C439S-α2; C439S-α2, 395 nm, biexponential
  •F3Y lifetime, short phase: 2.2 ± 1 μs
C439S-α2; C439S-α2, 395 nm, biexponential, 50 μM peptide, 100 μM C439S-α2, 1 mM Ru(NH3)6Cl3, 1 mM CDP, 3 mM ATP, borate pH 8.3
  •F3Y lifetime, long phase: 17.3 ± 0.9 μs
C439S-α2; [2]
  •F3Y lifetime, "off" state: 16.9 ± 0.7 μs
  •F3Y lifetime, "on" state: 2.5 ± 1.0 μs
α2 mutants
  charge-separated state lifetime vs protein mutant: Identical lifetimes
[1]; flash quench, 20 mol equiv Ru(NH3)6Cl3, λdet 425 nm
  fast time component, recombination of charge-separated state: 100 ns
[1]; free peptide, 395 nm, monoexponential, 50 μM peptide, 1 mM Ru(NH3)6Cl3, 1 mM CDP, 3 mM ATP, 15 mM MgSO4, 5% glycerol, 50 mM borate pH 8.3, average of 3–6 data sets
  •F3Y lifetime τ395: 14.7 ± 0.2 μs
[1]; free peptide, 410 nm, monoexponential, 50 μM peptide, 1 mM Ru(NH3)6Cl3, borate pH 8.3, average of 3–6 data sets
  •F3Y lifetime τ410: 13.5 ± 0.2 μs
[1]; free peptide, 425 nm, monoexponential, 50 μM peptide, 1 mM Ru(NH3)6Cl3, borate pH 8.3, average of 3–6 data sets
  •F3Y lifetime τ425: 14.5 ± 0.4 μs
[1]; optimized flash-quench system, 20 mol equiv Ru(NH3)6Cl3, calculated, see SI
  photochemical yield of •F3Y formation: 4.9%
wt-α2; wt-α2
  •F3Y radical decay profile (in words): biexponential decay owing to the contribution of a significantly shorter lifetime component
wt-α2; wt-α2, Eq. 1: kox = 1/τon − 1/τoff
  injection rate: (3 ± 2) × 10^5 s^−1
wt-α2; wt-α2, averaged across wavelengths
  •F3Y lifetime, short phase: 3.0 ± 1.4 μs
wt-α2; wt-α2, averaged across wavelengths, 50 μM peptide, 100 μM α2, 1 mM Ru(NH3)6Cl3, 1 mM CDP, 3 mM ATP, borate pH 8.3
  •F3Y lifetime, long phase: 15.4 ± 0.5 μs
Y731F-α2; Y731F-α2
  radical lifetime change / radical injection (in words): cannot competently inject the radical into α2
Y731F-α2; Y731F-α2, 410 nm, monoexponential, 50 μM peptide, 100 μM α2, pH 8.3
  •F3Y lifetime τ410: 14.2 ± 0.2 μs
Y731F-α2; Y731F-α2, 425 nm, monoexponential, 50 μM peptide, 100 μM α2, pH 8.3
  •F3Y lifetime τ425: 16.5 ± 0.4 μs
Y731F-α2; Y731F-α2, from amplitude of the •F3Y lifetime
  portion of peptide N-terminus in the "on" conformer: 20–30%
Y731F-α2; Y731F-α2, listed as [Re]–•F3Y–βC19
  radical lifetime change / radical injection (in words): no significant change in radical lifetime
